NCF1 inh: p47phox (human) inhibition; P14598; p47phox/p22phox peptide binding, fluorescence polarization, 2 h; inhibition, % at 24.7 µM; hit rate 0.53% among 220,000; AID 1274;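 active = inhibition above about 30%, limit read from the data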;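 also: 0% = p47phox with labelled peptide and 100% = labelled peptide alone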
Target sequence (P14598 whole entry, looked up): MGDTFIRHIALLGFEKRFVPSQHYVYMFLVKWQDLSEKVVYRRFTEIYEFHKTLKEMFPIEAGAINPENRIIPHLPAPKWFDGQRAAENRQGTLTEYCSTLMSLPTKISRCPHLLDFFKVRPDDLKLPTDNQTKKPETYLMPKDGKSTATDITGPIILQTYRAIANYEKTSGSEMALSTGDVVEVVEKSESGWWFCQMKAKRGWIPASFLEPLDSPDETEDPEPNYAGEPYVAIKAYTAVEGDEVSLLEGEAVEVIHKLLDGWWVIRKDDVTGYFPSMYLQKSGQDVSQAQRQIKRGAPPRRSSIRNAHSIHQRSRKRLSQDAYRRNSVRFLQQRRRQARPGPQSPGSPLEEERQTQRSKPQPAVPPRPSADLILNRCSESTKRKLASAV
Diaphorase act: counter-screen for diaphorase-based assays: diaphorase activators and chemical reducers | hit rate 0.005% among 190,000 | activation factor at 20 µM | Diaphorase/resazurin coupled assay, resorufin fluorescence, 16 min; active compounds read high; 1 = vehicle wells, 0 = NADH-free wells;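 active = diaphorase activity raised at least twofold by the compound at 20 µM; inactive = activation factor below 2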
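Material: purified diaphorase enzyme from Clostridium kluyveri / Medium: HEPES pH 7.4 buffer with MgCl2 and Tween 20 / Schedule: enzyme reaction of 16 min at room temperature / Measured by: resorufin fluorescence, excitation 544 nm, emission 590 nm / Evaluation: rise in resorufin formation, marking diaphorase activation or chemical reduction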
PMI act: phosphomannose isomerase (human) activation; purified human PMI, coupled resazurin fluorescence, 20 min; active compounds read high; 1 = vehicle control, 0 substrate-free wells; activation factor at 20 µM; hit rate 0.005% among 190,000; AID 1214;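 active = activation factor of 2 or more at 20 µM, relative to plate controls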
Efa HMGR inh: blocks class II HMG-CoA reductase of Enterococcus faecalis. purified E. faecalis HMGR, NADPH absorbance 340 nm kinetic. inhibition, % at 10 µM. hit rate 0.41% among 190,000. AID 1066;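 active = inhibition above a set limit, the median over all tested compounds plus 3 SD, cut at about 9.5% in these data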;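 also: enzyme runs in reverse so mevalonate oxidation gives rising NADPH absorbance; 0% = complete reaction with DMSO and 100% = background rate lacking mevalonate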
DTT redox prof: compounds producing H2O2 with reducing agent – biochemical, NIH compound library profiling, artefact control for MLSCN library redox annotation, primary screen | DTT-dependent redox cycling H2O2, phenol red/HRP absorbance; 100% = 100 µM peroxide control, 0% = buffer | activation, % at 10 µM | hit rate 0.03% among 200,000;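 active = activation of at least 50% relative to the plate's high and low controls in the primary single-dose screen; inactive = activation below 50%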;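 also: compound incubated with DTT at 0.8 mM final as the reducing agent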
PMI act hi M6P: activators of human phosphomannose isomerase at near-saturating mannose 6-phosphate | P34949 | coupled PMI enzyme assay, resazurin fluorescence, 20 min; active compounds read high; 1 = untreated enzyme, 0 = substrate-free blank | activation factor at 20 µM | hit rate 0.34% among 190,000;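 active = activation factor of 2 or more at 20 µM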
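Material: human phosphomannose isomerase with PGI, G6PDH, diaphorase coupling enzymes. Quantity: 15 ng/mL PMI. Medium: HEPES pH 7.4 buffer with MgCl2 and Tween-20. Reagent: Near-saturating mannose-6-phosphate, 1.0 mM. Compound: 20 µM single dose. Times: enzyme reaction with compound 20 min at room temperature. Detection: resorufin fluorescence at Ex 544/Em 590 nm.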
* = called active by the depositor; · = not tested or not shown; + = active, no number. Hits are enriched below; roughly 1.2% of the tested compounds scored in any of these assays.

SMILES | NCF1 inh | Diaphorase act | PMI act | Efa HMGR inh | DTT redox prof | PMI act hi M6P
Cc1cc(N)n2ncc(-c3ccc(Cl)cc3)c2n1 | -11 | 0.8 | 0.9 | 11* | 1 | 1
CCN(Cc1ccncc1)C(=O)CCc1nnc(CCc2ccccc2OC)o1 | -3 | 1 | 0.9 | -10 | -1 | 1
COc1ccc(-n2nc(C(=O)Nc3nc4ccc(OC)cc4s3)c3ccccc3c2=O)cc1 | 38* | 0.8 | 0.9 | 6 | 1 | 0.9
Cc1ccc(S(=O)(=O)/C(C#N)=C/c2c(N3CCC(C(N)=O)CC3)nc3ccccn3c2=O)cc1 | -10 | 0.8 | 0.8 | 11* | -6 | 0.9
CCOc1ccc2ccccc2c1/C=N/NC(=O)CNC(=O)C(c1ccccc1)c1ccccc1 | -7 | 1 | 1 | -1 | 0 | 1
CCc1ccc(S(=O)(=O)/N=C2\C=CC(=O)c3ccccc32)cc1 | 6 | 0.7 | 0.9 | -1 | -2 | 0.5
COc1ccccc1Oc1ccc2c(c1)C(=O)N(c1cccc(O)c1)C2=O | -13 | 0.7 | 0.9 | 3 | 1 | 0.8
CC(=O)c1c(N2CCN(CCO)CC2)nc(=S)n(-c2ccccc2)c1C | -7 | 0.8 | 1 | -3 | 1 | 1
Cc1cc(C(=O)Nc2nc(-c3ccccn3)cs2)ccc1[N+](=O)[O-] | -18 | 0.8 | 1.8 | 1 | -1 | 2.4*
CCOc1ccc(-n2c(SCC(=O)Nc3ccc(Br)cc3)nc3n[nH]c(C)c3c2=N)cc1 | 41* | 0.9 | 1 | 4 | 0 | 1
CCOC(=O)c1cnc2ccccc2c1Nc1cccc(C(=O)O)c1 | 9 | 1 | 1.3 | 0 | 0 | 1.2
O=[N+]([O-])c1ccc(N2CCCCC2)c(-c2nn[nH]n2)c1 | -1 | 0.9 | 1 | 14* | 1 | 1
CCOc1cc2[nH]c(=S)n(CCC(=O)NCc3ccc(OC)cc3)c(=O)c2cc1OCC | 35* | 0.8 | 0.9 | 6 | 1 | 0.9
CCCCN(C)S(=O)(=O)c1ccc(C(=O)N(CCN(C)C)c2nc3ccc(C)cc3s2)cc1 | -2 | 0.8 | 1 | 4 | -1 | 1
NCCSC1CC(=O)N(Cc2ccc(F)cc2)C1=O (stereo not given) | -4 | 1 | 1.1 | 10* | 3 | 1.1
O=C(/C=C/c1ccc(Br)o1)Nc1nccs1 | -36 | 0.9 | 1.6 | -3 | 0 | 2*
CCCCCCCCCCC(=O)Nc1cccnc1 | -6 | 0.9 | 0.9 | 2 | -1 | 1
Nc1cc(Cl)ccc1N1C(=O)CCC1=O | 31* | · | · | · | · | ·
COc1ccccc1Oc1ccc2c(c1)C(=O)N(c1cccc3ncccc13)C2=O | 36* | 0.9 | 0.8 | -5 | 0 | 0.9
Cc1nnsc1C(=O)NNC(=O)c1cccc2ccccc12 | -4 | · | · | · | · | ·
CC/C(=C(\c1ccc(O)cc1)c1ccc(OCCN(C)C)cc1)c1ccccc1 | 25 | 1.4 | 0.9 | 6 | · | 1
CN1C2=CC=CC=CC2=[N+](C)C12C([N+](=O)[O-])=CC(=[N+]([O-])[O-])C=C2[N+](=O)[O-] (stereo not given) | 61* | · | · | · | · | ·
CCOC(=O)C1(C)/C(=N/Nc2ccc(S(N)(=O)=O)cc2)C(=O)C(=O)N1c1ccccc1 (stereo not given) | -2 | 0.9 | 1.1 | 2 | 0 | 0.7
Cc1cccn2c(=O)c3cc(C#N)c(=NC(=O)c4ccncc4)n(CCCOC(C)C)c3nc12 | -12 | 0.7 | 1.7 | -4 | 0 | 2*
CC(=O)/C(=N/Nc1ccccc1)N1CCOCC1 | 0 | 0.9 | 0.9 | -7 | 2 | 1
SMILES | NCF1 inh | Diaphorase act | PMI act | Efa HMGR inh | DTT redox prof | PMI act hi M6P
CC(C)(C)C(=O)N1CCC[C@H]1C(O)(c1ccccc1)c1ccccc1 | -2 | 1.1 | 1.1 | 14* | 0 | 1.1
COc1ccc(/C=N/NC(=O)c2nn(-c3ccc(C)c(C)c3)c(=O)c3ccccc23)cc1 | + | 0.8 | 0.9 | -1 | 2 | 0.8
Cc1cc(O)c(C=Nc2cccc(Cl)c2)c(=O)o1 | 8 | 0.9 | 1.1 | -1 | -1 | 1.2
NC(=O)C1CC(=O)N(c2ccc(OCc3ccc(Cl)cc3)cc2)C1 (stereo not given) | 1 | 0.9 | 0.9 | 0 | 0 | 1
Cc1nn(C(C)C(=O)N/N=C/c2ccc(N(C)C)cc2)c(C)c1[N+](=O)[O-] (stereo not given) | -4 | · | · | · | · | ·
COc1ccc(-n2c(SCC(=O)N3CCc4ccccc43)nnc2-c2c[nH]c3ccccc23)cc1 | 52* | 0.9 | 1 | -7 | 1 | 1
Cc1cc(C)n(CCC(=O)Nc2cccc(F)c2)n1 | 4 | 0.9 | 1 | -2 | 0 | 0.9
CC(C)OCCCNC(=O)Nc1cccc2ccccc12 | -7 | 0.9 | 0.9 | 14* | 0 | 0.9
COc1ccc([N+](=O)[O-])cc1N(CC1CO1)S(=O)(=O)c1ccc(C)cc1 (stereo not given) | -7 | 1 | 1 | -4 | -1 | 1.1
CC(C)(C)N1OC2CC1c1nc3ccccc3n1C2 (stereo not given) | 50* | · | · | · | · | ·
CCN1CCN(C(=O)c2cc3cc([N+](=O)[O-])ccc3oc2=O)CC1 | -6 | 0.9 | 1 | 3 | 0 | 1
COc1ccc(NC(=O)CCN2C(=O)c3ccncc3C2=O)cc1OC | -10 | · | · | · | · | ·
CCCCOc1ccc2c(c1)/C(=C(\C(Cl)=C(Cl)Cl)[N+](=O)[O-])N2 | -29 | 0.5 | 1.2 | -4 | 0 | 1.1
COc1ccc2nc(NC(=O)c3ccc(-n4nc(C)cc4C)cc3)sc2c1 | -3 | 0.9 | 1 | -11 | 19 | 1
Cc1[nH]n(S(=O)(=O)Cc2ccccc2)c(=O)c1N=Nc1ccccc1Cl | -12 | 0.9 | 1.4 | 10* | 4 | 1
CCc1nc(C)cc2c1sc1ccccc12 | 1 | · | · | · | · | ·
Cc1cc(N2CCN(C)CC2)nc2ccc(NC(=S)N3CCCCC3)cc12 | -8 | 1.3 | 0.8 | -1 | -2 | 0.5
O=C(Cn1cc2c(n1)CCCC2)NCc1ccccn1 | 49* | 0.9 | 0.8 | 3 | -1 | 0.8
CN(C)c1ccc(C(=S)N2CCOCC2)cc1Br | -6 | 0.9 | 1.9 | 2 | 2 | 2.6*
CCOc1ccccc1N1CC(C(=O)Nc2ccccc2N2CCOCC2)CC1=O (stereo not given) | -9 | 1 | 1 | -1 | 2 | 1
Oc1ccc(/C(Cc2ccccn2)=N\Nc2ccccc2)c(O)c1 | -5 | 0.7 | 1.6 | 0 | -1 | 2.5*
CC(C)(C)OC(=O)NNC(=O)c1cccs1 | -10 | 1.1 | 1.2 | -4 | 0 | 1.1
CC1CCCN(C2=C(NS(=O)(=O)c3ccc(Cl)cc3)C(=O)c3ccccc3C2=O)C1 (stereo not given) | 50* | 0.8 | 1.3 | -1 | 0 | 1

Source: PubChem
